Tests used:
[1] = target: Cholinesterase (Equus caballus) (UniProt P81908); test: Selectivity ratio of Galanthamine IC50 to compound IC50 for equine BChE
[2] = Selectivity ratio of IC50 for electric eel AChE to IC50 for equine serum BuChE
[3] = Selectivity ratio of IC50 for equine serum BuChE to IC50 for electric eel AChE
[4] = target: Cholinesterase (Equus caballus, UniProt P81908); test: Inhibition of equine serum BuChE using S-butyrylthiocholine chloride as substrate incubated for 15 mins prior to substrate addition measured after 30 mins by Ellman's method
Chain of Cholinesterase (P81908 whole entry): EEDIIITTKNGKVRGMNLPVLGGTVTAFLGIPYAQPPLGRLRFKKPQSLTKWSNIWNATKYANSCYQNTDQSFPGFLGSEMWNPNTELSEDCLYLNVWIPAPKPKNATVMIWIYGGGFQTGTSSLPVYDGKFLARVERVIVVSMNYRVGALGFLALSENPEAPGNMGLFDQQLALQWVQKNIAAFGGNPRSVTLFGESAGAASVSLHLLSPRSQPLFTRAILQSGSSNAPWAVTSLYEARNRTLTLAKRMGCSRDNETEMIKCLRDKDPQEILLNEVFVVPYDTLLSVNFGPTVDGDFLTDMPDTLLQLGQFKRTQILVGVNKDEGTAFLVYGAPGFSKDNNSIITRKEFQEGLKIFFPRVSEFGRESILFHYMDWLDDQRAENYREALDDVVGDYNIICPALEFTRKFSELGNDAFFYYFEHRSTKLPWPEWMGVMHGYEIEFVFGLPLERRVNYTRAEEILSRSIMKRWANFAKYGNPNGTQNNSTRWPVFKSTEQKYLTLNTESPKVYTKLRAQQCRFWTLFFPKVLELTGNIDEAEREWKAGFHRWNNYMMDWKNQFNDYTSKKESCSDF
Outline: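 Modified Ellman method in 0.1 M sodium phosphate buffer, pH 8. Samples were dissolved in DMSO (1 mg/mL stock; 1% DMSO final). Equine serum BChE was preincubated with sample for 15 min at 25 °C. DTNB (10 mM stock) and S-butyrylthiocholine chloride were then added, and absorbance was read at 412 nm after 30 min. Triplicate, blank-corrected, % inhibition versus control.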

[5] = target: Acetylcholinesterase (Electrophorus electricus, UniProt O42275); test: Inhibition of electric eel AChE using […] as substrate incubated for 15 mins prior to substrate addition measured after 30 mins by Ellman's method
Chain of Acetylcholinesterase (O42275 whole entry): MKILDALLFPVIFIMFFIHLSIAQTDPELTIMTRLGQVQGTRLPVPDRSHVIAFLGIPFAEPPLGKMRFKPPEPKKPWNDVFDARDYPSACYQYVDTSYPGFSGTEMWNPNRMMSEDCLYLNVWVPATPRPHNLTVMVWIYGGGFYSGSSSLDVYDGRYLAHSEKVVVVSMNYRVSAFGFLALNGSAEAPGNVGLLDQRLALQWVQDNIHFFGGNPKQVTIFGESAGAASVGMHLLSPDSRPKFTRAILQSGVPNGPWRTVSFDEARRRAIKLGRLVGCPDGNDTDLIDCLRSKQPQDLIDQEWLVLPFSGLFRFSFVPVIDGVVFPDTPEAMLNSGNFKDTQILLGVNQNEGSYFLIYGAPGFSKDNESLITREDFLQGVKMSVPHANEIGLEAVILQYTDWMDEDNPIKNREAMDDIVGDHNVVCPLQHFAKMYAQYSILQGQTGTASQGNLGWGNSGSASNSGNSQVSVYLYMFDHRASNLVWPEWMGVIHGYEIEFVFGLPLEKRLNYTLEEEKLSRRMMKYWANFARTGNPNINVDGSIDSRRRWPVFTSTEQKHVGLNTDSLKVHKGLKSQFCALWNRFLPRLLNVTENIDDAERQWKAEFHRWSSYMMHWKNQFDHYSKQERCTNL

Chain of Cholinesterase (Equus caballus) (P81908 whole entry): as the sequence (P81908 whole entry) above

Compound	Ratio IC50 [1]	Ratio IC50 [2]	Ratio IC50 [3]	IC50 [4]	IC50 [5]
O=C1NC2=C(CNC/C2=C\c2ccccc2Cl)C(c2ccccc2Cl)N1 (stereo not given)	2	9.57	0.1	2.51 µM	24.1 µM
S=C1NC2=C(CNC/C2=C\c2ccc(Br)cc2)C(c2ccc(Br)cc2)N1 (stereo not given)	12	7.2	0.14	1.65 µM	11.9 µM
O=C1NC2=C(CNC/C2=C\c2ccccc2)C(c2ccccc2)N1 (stereo not given)	2	24	0.04	2.86 µM	68.7 µM
Cc1ccc(/C=C2\CNCC3=C2NC(=S)NC3c2ccc(C)cc2)cc1 (stereo not given)	2	5.95	0.17	6.27 µM	37.5 µM
Cc1ccccc1/C=C1\CNCC2=C1NC(=O)NC2c1ccccc1C (stereo not given)	2	7.74	0.13	5.22 µM	40.4 µM
COc1ccccc1/C=C1\CNCC2=C1NC(=S)NC2c1ccccc1OC (stereo not given)	16	0.67	1.47	1.18 µM	0.8 µM
O=C1NC2=C(CNC/C2=C\c2ccc(Cl)cc2Cl)C(c2ccc(Cl)cc2Cl)N1 (stereo not given)	2	1.26	0.79	23.5 µM	29.9 µM
O=[N+]([O-])c1cccc(/C=C2\CNCC3=C2NC(=S)NC3c2cccc([N+](=O)[O-])c2)c1 (stereo not given)	2	4.25	0.24	8.09 µM	34.3 µM
O=C1NC2=C(CNC/C2=C\c2cccc([N+](=O)[O-])c2)C(c2cccc([N+](=O)[O-])c2)N1 (stereo not given)	2	2.73	0.37	10.3 µM	28.3 µM
S=C1NC2=C(CNC/C2=C\c2cccc3ccccc23)C(c2cccc3ccccc23)N1 (stereo not given)	2	0.25	4.07	5.58 µM	1.37 µM
O=C1NC2=C(CNC/C2=C\c2ccc(Br)cc2)C(c2ccc(Br)cc2)N1 (stereo not given)	2	2.54	0.39	6.22 µM	15.9 µM
O=C1NC2=C(CNC/C2=C\c2ccc(Cl)cc2)C(c2ccc(Cl)cc2)N1 (stereo not given)	2	2.2	0.45	16.7 µM	36.8 µM
Fc1ccccc1/C=C1\CNCC2=C1NC(=S)NC2c1ccccc1F (stereo not given)	2	6.21	0.16	6.5 µM	40.4 µM
O=C1NC2=C(CNC/C2=C\c2ccccc2F)C(c2ccccc2F)N1 (stereo not given)	2	5.61	0.18	3.31 µM	18.6 µM
Cc1ccccc1/C=C1\CNCC2=C1NC(=S)NC2c1ccccc1C (stereo not given)	2	12.9	0.08	3.07 µM	39.7 µM
COc1ccccc1/C=C1\CNCC2=C1NC(=O)NC2c1ccccc1OC (stereo not given)	2	3.75	0.27	10.7 µM	40.2 µM
O=C1NC2=C(CNC/C2=C\c2cccc3ccccc23)C(c2cccc3ccccc23)N1 (stereo not given)	2	2.44	0.41	5.39 µM	13.2 µM
O=C1NC2=C(CNC/C2=C\c2ccc(F)cc2)C(c2ccc(F)cc2)N1 (stereo not given)	2	2.34	0.43	18.9 µM	44.2 µM
S=C1NC2=C(CNC/C2=C\c2ccc(Cl)cc2Cl)C(c2ccc(Cl)cc2Cl)N1 (stereo not given)	2	0.67	1.5	49.8 µM	26.3 µM
Cc1ccc(/C=C2\CNCC3=C2NC(=O)NC3c2ccc(C)cc2)cc1 (stereo not given)	2	6.56	0.15	7.09 µM	46.5 µM
Fc1ccc(/C=C2\CNCC3=C2NC(=S)NC3c2ccc(F)cc2)cc1 (stereo not given)	2	1.29	0.77	28.8 µM	37.2 µM
S=C1NC2=C(CNC/C2=C\c2ccccc2Cl)C(c2ccccc2Cl)N1 (stereo not given)	2	11.1	0.09	2.91 µM	32.4 µM
S=C1NC2=C(CNC/C2=C\c2ccccc2)C(c2ccccc2)N1 (stereo not given)	2	5.09	0.2	3.78 µM	19.3 µM
S=C1NC2=C(CNC/C2=C\c2ccc(Cl)cc2)C(c2ccc(Cl)cc2)N1 (stereo not given)	2	0.35	2.78	6.26 µM	2.25 µM

Source: ChEMBL document CHEMBL2385018, “Microwave assisted synthesis, cholinesterase enzymes inhibitory activities and molecular docking studies of new pyridopyrimidine derivatives” (Bioorg Med Chem, 2013)
